Reference: ChEMBL document CHEMBL1143565, “Pyrido[2,3-d]pyrimidin-7-ones as specific inhibitors of cyclin-dependent kinase 4” (J Med Chem, 2005)

Target: Mitogen-activated protein kinase 14 (Homo sapiens, UniProt Q16539)
Assay: Inhibition of Stress activated protein kinase 2a

Sequence of Mitogen-activated protein kinase 14 (Q16539 whole entry): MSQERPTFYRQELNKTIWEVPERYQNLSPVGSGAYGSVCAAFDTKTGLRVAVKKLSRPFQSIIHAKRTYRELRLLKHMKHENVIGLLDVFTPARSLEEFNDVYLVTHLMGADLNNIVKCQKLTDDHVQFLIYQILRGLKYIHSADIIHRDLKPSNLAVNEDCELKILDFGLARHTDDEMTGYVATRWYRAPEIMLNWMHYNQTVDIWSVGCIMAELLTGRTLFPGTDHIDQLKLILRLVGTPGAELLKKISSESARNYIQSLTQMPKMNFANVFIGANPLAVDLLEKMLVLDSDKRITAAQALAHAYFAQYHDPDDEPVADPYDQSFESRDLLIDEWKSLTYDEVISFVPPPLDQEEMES

Q: For `CC(=O)c1c(C)c2cnc(Nc3ccc(N4CCNCC4)cc3)nc2n(C2CCCC2)c1=O`, which IC50 is on record?
A: > 10 µM

Target: Mitogen-activated protein kinase 11 (Homo sapiens, UniProt Q15759)
Assay: Inhibition of Stress activated protein kinase 2b

Sequence of Mitogen-activated protein kinase 11 (Q15759 whole entry): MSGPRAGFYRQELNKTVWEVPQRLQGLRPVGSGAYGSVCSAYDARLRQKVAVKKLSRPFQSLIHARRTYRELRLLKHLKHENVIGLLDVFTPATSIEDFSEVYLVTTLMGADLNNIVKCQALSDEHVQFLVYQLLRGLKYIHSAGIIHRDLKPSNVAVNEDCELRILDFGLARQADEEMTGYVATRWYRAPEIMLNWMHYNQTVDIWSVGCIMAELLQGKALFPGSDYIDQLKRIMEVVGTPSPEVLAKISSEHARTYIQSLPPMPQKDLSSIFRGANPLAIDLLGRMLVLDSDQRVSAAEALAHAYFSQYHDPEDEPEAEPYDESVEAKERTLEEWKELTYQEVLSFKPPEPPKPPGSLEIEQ

Q: Which IC50 does the source give for `CC(=O)c1c(C)c2cnc(Nc3ccc(N4CCNCC4)cc3)nc2n(C2CCCC2)c1=O` here?
A: > 10 µM

Target: not listed separately
Assay: Inhibition of Tyrosine-protein kinase CSK

Q: With `CC(=O)c1c(C)c2cnc(Nc3ccc(N4CCNCC4)cc3)nc2n(C2CCCC2)c1=O` as the compound, how does the IC50 read?
A: > 10 µM

Target: Ribosomal protein S6 kinase alpha-5 (Homo sapiens, UniProt O75582)
Sequence (O75582 whole entry): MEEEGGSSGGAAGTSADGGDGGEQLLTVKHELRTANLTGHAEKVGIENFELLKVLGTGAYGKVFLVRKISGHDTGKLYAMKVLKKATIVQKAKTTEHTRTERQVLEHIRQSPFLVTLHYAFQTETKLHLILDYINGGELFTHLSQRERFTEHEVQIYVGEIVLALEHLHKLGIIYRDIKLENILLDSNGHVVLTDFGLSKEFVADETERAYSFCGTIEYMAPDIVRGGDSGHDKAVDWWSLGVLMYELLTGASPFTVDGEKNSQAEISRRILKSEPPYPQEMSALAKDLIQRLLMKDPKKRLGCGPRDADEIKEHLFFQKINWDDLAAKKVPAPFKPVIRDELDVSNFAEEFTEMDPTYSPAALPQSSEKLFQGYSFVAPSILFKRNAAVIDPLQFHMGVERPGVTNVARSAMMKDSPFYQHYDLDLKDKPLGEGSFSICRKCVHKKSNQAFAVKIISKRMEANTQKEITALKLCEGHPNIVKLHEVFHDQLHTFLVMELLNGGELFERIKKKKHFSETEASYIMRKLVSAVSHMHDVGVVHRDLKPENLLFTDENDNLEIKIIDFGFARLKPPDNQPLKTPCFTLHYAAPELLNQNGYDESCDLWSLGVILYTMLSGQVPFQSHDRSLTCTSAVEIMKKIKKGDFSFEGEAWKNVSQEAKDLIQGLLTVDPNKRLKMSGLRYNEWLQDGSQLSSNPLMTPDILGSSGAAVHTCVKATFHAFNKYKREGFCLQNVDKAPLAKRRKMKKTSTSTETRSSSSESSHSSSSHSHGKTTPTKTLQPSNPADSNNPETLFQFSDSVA
Assay: Inhibition of mitogen and stress-activated protein kinase-1(MSK-1 kinase)

Q: For `CC(=O)c1c(C)c2cnc(Nc3ccc(N4CCNCC4)cc3)nc2n(C2CCCC2)c1=O`, which IC50 is on record?
A: > 10 µM

Target: not listed separately
Assay: Inhibition of Protein Kinase A
Design: species or system Homo sapiens

Q: For `CC(=O)c1c(C)c2cnc(Nc3ccc(N4CCNCC4)cc3)nc2n(C2CCCC2)c1=O`, which IC50 is on record?
A: > 10 µM

Target: Protein kinase C (PKC)
Assay: Inhibition of Protein Kinase C
Format: protein assay, Homo sapiens

Q: Which IC50 does the source give for `CC(=O)c1c(C)c2cnc(Nc3ccc(N4CCNCC4)cc3)nc2n(C2CCCC2)c1=O` here?
A: > 10 µM

Target: Serine/threonine-protein kinase AKT (Homo sapiens, UniProt P31751+Q9Y243+P31749)
Assay: Inhibition of Protein kinase B
Format: protein assay

Q: With `CC(=O)c1c(C)c2cnc(Nc3ccc(N4CCNCC4)cc3)nc2n(C2CCCC2)c1=O` as the compound, how does the IC50 read?
A: > 10 µM

Target: not listed separately
Assay: Inhibition of Phosphorylase kinase

Q: For `CC(=O)c1c(C)c2cnc(Nc3ccc(N4CCNCC4)cc3)nc2n(C2CCCC2)c1=O`, which IC50 is on record?
A: > 10 µM

Target: Glycogen synthase kinase-3 beta (Homo sapiens, UniProt P49841)
Sequence (P49841 whole entry): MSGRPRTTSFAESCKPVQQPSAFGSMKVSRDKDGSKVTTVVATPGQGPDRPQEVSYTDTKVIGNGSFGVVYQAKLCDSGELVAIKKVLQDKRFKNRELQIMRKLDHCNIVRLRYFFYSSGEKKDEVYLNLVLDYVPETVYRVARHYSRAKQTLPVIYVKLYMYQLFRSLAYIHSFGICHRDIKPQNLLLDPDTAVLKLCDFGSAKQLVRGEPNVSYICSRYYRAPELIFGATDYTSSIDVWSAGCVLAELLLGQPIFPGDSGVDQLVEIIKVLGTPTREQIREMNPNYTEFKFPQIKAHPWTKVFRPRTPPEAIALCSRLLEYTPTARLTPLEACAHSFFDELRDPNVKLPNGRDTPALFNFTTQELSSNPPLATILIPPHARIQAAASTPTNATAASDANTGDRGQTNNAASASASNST
Assay: Inhibition of Glycogen synthase kinase 3 beta

Q: For `CC(=O)c1c(C)c2cnc(Nc3ccc(N4CCNCC4)cc3)nc2n(C2CCCC2)c1=O`, which IC50 is on record?
A: > 10 µM

Target: MAP kinase-activated protein kinase 2 (Homo sapiens, UniProt P49137)
Sequence (P49137 whole entry): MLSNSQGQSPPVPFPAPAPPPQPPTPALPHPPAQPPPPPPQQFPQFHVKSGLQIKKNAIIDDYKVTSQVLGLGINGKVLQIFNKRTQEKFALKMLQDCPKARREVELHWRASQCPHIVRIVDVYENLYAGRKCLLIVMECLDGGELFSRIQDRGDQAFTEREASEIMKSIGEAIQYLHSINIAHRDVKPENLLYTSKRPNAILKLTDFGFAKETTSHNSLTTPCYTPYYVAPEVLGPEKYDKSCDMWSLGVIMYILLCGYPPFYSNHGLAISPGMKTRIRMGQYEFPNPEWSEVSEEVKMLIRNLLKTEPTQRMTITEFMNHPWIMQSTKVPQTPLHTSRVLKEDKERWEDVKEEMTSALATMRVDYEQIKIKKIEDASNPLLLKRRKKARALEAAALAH
Assay: Inhibition of MAP kinase-activated protein kinase 2

Q: Which IC50 does the source give for `CC(=O)c1c(C)c2cnc(Nc3ccc(N4CCNCC4)cc3)nc2n(C2CCCC2)c1=O` here?
A: > 10 µM

Target: Ribosomal protein S6 kinase (P70S6K) (Homo sapiens, UniProt P23443+Q9UBS0)
Sequence (Q9UBS0 whole entry): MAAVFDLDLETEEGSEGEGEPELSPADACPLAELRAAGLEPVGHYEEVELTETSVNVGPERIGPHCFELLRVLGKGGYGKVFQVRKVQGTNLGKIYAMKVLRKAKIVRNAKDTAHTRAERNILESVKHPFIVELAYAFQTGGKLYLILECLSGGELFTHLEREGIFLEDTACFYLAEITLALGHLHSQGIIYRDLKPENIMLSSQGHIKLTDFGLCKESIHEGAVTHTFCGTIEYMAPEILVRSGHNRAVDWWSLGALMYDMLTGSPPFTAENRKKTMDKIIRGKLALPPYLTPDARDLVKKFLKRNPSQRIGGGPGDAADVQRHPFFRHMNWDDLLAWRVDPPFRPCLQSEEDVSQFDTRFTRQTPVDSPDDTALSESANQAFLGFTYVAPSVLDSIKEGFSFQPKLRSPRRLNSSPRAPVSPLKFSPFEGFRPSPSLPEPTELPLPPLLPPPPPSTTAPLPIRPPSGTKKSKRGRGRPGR
Sequence (P23443 whole entry): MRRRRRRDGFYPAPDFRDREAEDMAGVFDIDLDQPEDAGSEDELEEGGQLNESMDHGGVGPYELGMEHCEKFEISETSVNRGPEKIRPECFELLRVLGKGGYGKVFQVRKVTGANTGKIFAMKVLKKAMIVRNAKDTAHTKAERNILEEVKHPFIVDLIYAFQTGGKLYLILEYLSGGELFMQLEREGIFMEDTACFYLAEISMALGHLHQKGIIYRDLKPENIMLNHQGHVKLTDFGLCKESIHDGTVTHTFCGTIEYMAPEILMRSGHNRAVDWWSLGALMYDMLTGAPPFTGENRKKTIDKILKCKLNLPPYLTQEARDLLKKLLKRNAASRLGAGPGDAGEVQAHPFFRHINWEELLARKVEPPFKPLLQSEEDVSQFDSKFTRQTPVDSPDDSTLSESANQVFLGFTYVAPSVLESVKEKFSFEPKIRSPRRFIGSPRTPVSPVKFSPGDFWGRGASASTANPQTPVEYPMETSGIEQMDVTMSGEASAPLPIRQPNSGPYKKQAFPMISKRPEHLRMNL
Assay: Inhibition of Ribosomal protein S6 kinase (p70S6K1)
Format: protein-complex assay

Q: For `CC(=O)c1c(C)c2cnc(Nc3ccc(N4CCNCC4)cc3)nc2n(C2CCCC2)c1=O`, which IC50 is on record?
A: > 10 µM

Target: not listed separately
Assay: Inhibition of Mitogen activated protein kinase kinase 1

Q: Which IC50 does the source give for `CC(=O)c1c(C)c2cnc(Nc3ccc(N4CCNCC4)cc3)nc2n(C2CCCC2)c1=O` here?
A: > 10 µM

Target: Cyclin-dependent kinase 1/cyclin B (Homo sapiens, UniProt P06493)
Assay: Inhibition of [32P]ATP binding to Cyclin dependent kinase 1-cyclin B
Format: protein-complex assay
Outline: (§1)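 Human recombinant Cdk–cyclin holoenzymes expressed in insect cells via baculovirus. Each reaction held 20 ng enzyme, 1 µg GST-retinoblastoma substrate and inhibitor dilutions in 20 mM Tris pH 7.4, 50 mM NaCl, 1 mM DTT, 10 mM MgCl2. Started with [32P]ATP (0.25 µCi), at 25 µM for Cdk4 or 12 µM for Cdk2/E, Cdk2/A and Cdc2/B. Ran 15 min at 25 °C. Stopped with TCA and precipitated ≥1 h at 4 °C.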

Q: For `Cc1c(C(=O)O)c(=O)n(C2CCCC2)c2nc(Nc3ccc(N4CCNCC4)cc3)ncc12`, which IC50 is on record?
A: > 5 µM

Q: Which IC50 does the source give for `Cc1cc(=O)n(C2CCCC2)c2nc(Nc3ccc(N4CCC(O)C4)cc3)ncc12` (stereo unspecified) here?
A: > 5 µM

Q: Which IC50 does the source give for `O=c1cc(C(F)(F)F)c2cnc(Nc3ccc(N4CCNCC4)cc3)nc2n1C1CCCC1` here?
A: > 5 µM

Q: For `Cc1cc(=O)n(C2CCCC2)c2nc(Nc3ccc(N4CCC(N)C4)cc3)ncc12` (stereo unspecified), which IC50 is on record?
A: > 5 µM

Q: For `O=c1ccc2cnc(Nc3ccc(N4CCCCC4)cc3)nc2n1C1CCCC1`, which IC50 is on record?
A: 0.57 µM

Q: With `Cc1cc(=O)n(C2CCCC2)c2nc(Nc3ccc(N4CCNCC4)cc3)ncc12` as the compound, how does the IC50 read?
A: > 5 µM

Q: With `Cc1cc(=O)n(C2CCCC2)c2nc(Nc3ccc(N4CCCNCC4)cc3)ncc12` as the compound, how does the IC50 read?
A: > 5 µM

Target: Cyclin-dependent kinase 4/cyclin D (Homo sapiens, UniProt P11802)
Assay: (§2) Inhibition of [32P]ATP binding to Cyclin dependant kinase 4-cyclin D
Format: protein-complex assay
Outline: as §1

Q: With `Cc1c(C(=O)O)c(=O)n(C2CCCC2)c2nc(Nc3ccc(N4CCNCC4)cc3)ncc12` as the compound, how does the IC50 read?
A: 0.032 µM

Q: For `Cc1cc(=O)n(C2CCCC2)c2nc(Nc3ccc(N4CCC(O)C4)cc3)ncc12` (stereo unspecified), which IC50 is on record?
A: 0.26 µM

Q: Which IC50 does the source give for `O=c1cc(C(F)(F)F)c2cnc(Nc3ccc(N4CCNCC4)cc3)nc2n1C1CCCC1` here?
A: 2.65 µM

Q: With `Cc1cc(=O)n(C2CCCC2)c2nc(Nc3ccc(N4CCC(N)C4)cc3)ncc12` (stereo unspecified) as the compound, how does the IC50 read?
A: 0.064 µM

Q: With `O=c1ccc2cnc(Nc3ccc(N4CCCCC4)cc3)nc2n1C1CCCC1` as the compound, how does the IC50 read?
A: 0.01 µM

Q: Which IC50 does the source give for `Cc1cc(=O)n(C2CCCC2)c2nc(Nc3ccc(N4CCNCC4)cc3)ncc12` here?
A: 0.014 µM

Q: With `Cc1cc(=O)n(C2CCCC2)c2nc(Nc3ccc(N4CCCNCC4)cc3)ncc12` as the compound, how does the IC50 read?
A: 0.052 µM

Target: Cyclin-dependent kinase 4/cyclin D (Homo sapiens, UniProt P11802+P24385+P30281+P30279)
Sequence (P11802 whole entry): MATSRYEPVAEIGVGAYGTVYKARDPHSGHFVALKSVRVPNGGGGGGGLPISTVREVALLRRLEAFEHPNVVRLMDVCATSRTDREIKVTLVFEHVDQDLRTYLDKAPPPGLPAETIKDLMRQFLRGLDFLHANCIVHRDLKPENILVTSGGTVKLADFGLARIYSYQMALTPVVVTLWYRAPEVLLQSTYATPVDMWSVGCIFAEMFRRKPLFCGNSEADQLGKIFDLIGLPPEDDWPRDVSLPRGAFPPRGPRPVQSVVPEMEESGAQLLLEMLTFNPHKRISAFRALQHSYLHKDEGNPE
Sequence (P24385 whole entry): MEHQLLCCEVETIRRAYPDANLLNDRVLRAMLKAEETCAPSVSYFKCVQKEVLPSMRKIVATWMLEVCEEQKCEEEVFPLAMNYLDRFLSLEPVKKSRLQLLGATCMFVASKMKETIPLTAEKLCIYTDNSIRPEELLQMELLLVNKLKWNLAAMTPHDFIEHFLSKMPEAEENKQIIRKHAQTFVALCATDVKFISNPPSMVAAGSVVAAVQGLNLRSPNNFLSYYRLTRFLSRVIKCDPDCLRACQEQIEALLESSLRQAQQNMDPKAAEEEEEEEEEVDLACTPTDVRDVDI
Sequence (P30281 whole entry): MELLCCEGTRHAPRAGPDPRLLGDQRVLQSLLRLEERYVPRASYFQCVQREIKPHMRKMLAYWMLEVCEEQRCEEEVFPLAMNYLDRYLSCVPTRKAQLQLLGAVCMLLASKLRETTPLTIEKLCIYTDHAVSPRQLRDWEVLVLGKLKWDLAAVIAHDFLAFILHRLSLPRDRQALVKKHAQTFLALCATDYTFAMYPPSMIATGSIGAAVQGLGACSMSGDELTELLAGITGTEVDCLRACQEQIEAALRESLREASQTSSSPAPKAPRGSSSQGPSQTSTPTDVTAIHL
Sequence (P30279 whole entry): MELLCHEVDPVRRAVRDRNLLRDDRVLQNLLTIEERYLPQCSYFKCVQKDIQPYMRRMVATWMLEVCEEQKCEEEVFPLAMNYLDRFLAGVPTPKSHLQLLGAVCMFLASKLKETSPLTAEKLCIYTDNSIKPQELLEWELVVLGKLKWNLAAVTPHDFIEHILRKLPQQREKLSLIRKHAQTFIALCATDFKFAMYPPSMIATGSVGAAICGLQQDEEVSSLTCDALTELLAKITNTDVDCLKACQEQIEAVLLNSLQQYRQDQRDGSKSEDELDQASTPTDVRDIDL
Assay: as §2
Format: protein-complex assay
Outline: as §1

Q: Which IC50 does the source give for `CC(=O)c1c(C)c2cnc(Nc3ccc(N4CCNCC4)cc3)nc2n(C2CCCC2)c1=O` here?
A: 0.002 µM

Target: Cyclin-dependent kinase 2/cyclin A (Homo sapiens, UniProt P24941)
Assay: Inhibition of [32P]ATP binding to Cyclin dependent kinase 2-cyclin A
Format: protein-complex assay
Outline: (§3)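 Human recombinant Cdk–cyclin holoenzymes expressed in insect cells via baculovirus. Each reaction held 20 ng enzyme, 1 µg GST-retinoblastoma substrate and inhibitor dilutions in 20 mM Tris pH 7.4, 50 mM NaCl, 1 mM DTT, 10 mM MgCl2. Stopped with TCA and precipitated ≥1 h at 4 °C.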

Q: For `Cc1c(C(=O)O)c(=O)n(C2CCCC2)c2nc(Nc3ccc(N4CCNCC4)cc3)ncc12`, which IC50 is on record?
A: > 5 µM

Q: Which IC50 does the source give for `O=c1cc(C(F)(F)F)c2cnc(Nc3ccc(N4CCNCC4)cc3)nc2n1C1CCCC1` here?
A: > 5 µM

Q: For `O=c1ccc2cnc(Nc3ccc(N4CCCCC4)cc3)nc2n1C1CCCC1`, which IC50 is on record?
A: 0.66 µM

Q: With `Cc1cc(=O)n(C2CCCC2)c2nc(Nc3ccc(N4CCCNCC4)cc3)ncc12` as the compound, how does the IC50 read?
A: > 5 µM

Target: Cyclin-dependent kinase 2/cyclin E (Homo sapiens, UniProt P24941)
Assay: Inhibition of [32P]ATP binding to Cyclin dependent kinase 2-cyclin E
Format: protein-complex assay
Outline: as §3

Q: With `Cc1c(C(=O)O)c(=O)n(C2CCCC2)c2nc(Nc3ccc(N4CCNCC4)cc3)ncc12` as the compound, how does the IC50 read?
A: > 5 µM

Q: With `O=c1cc(C(F)(F)F)c2cnc(Nc3ccc(N4CCNCC4)cc3)nc2n1C1CCCC1` as the compound, how does the IC50 read?
A: > 5 µM

Q: Which IC50 does the source give for `O=c1ccc2cnc(Nc3ccc(N4CCCCC4)cc3)nc2n1C1CCCC1` here?
A: 0.246 µM

Q: For `Cc1cc(=O)n(C2CCCC2)c2nc(Nc3ccc(N4CCCNCC4)cc3)ncc12`, which IC50 is on record?
A: > 5 µM

Target: not listed separately
Assay: Inhibition of 3-phosphoinisitide-dependent protein kinase-1

Q: With `CC(=O)c1c(C)c2cnc(Nc3ccc(N4CCNCC4)cc3)nc2n(C2CCCC2)c1=O` as the compound, how does the IC50 read?
A: > 10 µM

Target: Mitogen-activated protein kinase 1 (Homo sapiens, UniProt P28482)
Sequence (P28482 whole entry): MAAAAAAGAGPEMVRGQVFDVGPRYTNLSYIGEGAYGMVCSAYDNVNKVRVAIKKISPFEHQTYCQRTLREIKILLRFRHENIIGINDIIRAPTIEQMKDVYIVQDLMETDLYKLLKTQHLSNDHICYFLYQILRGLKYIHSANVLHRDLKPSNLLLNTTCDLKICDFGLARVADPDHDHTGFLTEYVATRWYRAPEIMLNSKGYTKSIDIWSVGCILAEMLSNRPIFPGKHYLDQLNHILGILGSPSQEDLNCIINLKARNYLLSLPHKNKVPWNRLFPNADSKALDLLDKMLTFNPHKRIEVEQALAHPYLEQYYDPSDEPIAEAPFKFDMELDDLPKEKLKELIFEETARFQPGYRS
Assay: Inhibition of Mitogen activated protein kinase (MAPK2/erk2)

Q: Which IC50 does the source give for `CC(=O)c1c(C)c2cnc(Nc3ccc(N4CCNCC4)cc3)nc2n(C2CCCC2)c1=O` here?
A: > 10 µM

Target: c-Jun N-terminal kinase, JNK (Homo sapiens, UniProt P45983+P53779+P45984)
Assay: Inhibition of c-Jun N-terminal kinase
Format: protein assay

Q: Which IC50 does the source give for `CC(=O)c1c(C)c2cnc(Nc3ccc(N4CCNCC4)cc3)nc2n(C2CCCC2)c1=O` here?
A: > 10 µM

System: MDA-MB-435
Assay: In vitro inhibitory concentration is measured by the incorporation of [14C]thymidine in human breast carcinoma MDA-MB-435 cell line
Format: functional, cell-based

Q: For `CC(=O)c1c(C)c2cnc(Nc3ccc(N4CCNCC4)cc3)nc2n(C2CCCC2)c1=O`, which IC50 is on record?
A: 0.032 µM

Target: Fibroblast growth factor receptor (Homo sapiens, UniProt P22607+P11362+P22455+P21802)
Assay: Inhibition of Fibroblast growth factor receptor
Format: protein assay

Q: For `CC(=O)c1c(C)c2cnc(Nc3ccc(N4CCNCC4)cc3)nc2n(C2CCCC2)c1=O`, which IC50 is on record?
A: 1.86 µM

Target: T1, MAP kinase-activated protein kinase 5 (Homo sapiens, UniProt Q8IW41)
T1 sequence (Q8IW41 whole entry): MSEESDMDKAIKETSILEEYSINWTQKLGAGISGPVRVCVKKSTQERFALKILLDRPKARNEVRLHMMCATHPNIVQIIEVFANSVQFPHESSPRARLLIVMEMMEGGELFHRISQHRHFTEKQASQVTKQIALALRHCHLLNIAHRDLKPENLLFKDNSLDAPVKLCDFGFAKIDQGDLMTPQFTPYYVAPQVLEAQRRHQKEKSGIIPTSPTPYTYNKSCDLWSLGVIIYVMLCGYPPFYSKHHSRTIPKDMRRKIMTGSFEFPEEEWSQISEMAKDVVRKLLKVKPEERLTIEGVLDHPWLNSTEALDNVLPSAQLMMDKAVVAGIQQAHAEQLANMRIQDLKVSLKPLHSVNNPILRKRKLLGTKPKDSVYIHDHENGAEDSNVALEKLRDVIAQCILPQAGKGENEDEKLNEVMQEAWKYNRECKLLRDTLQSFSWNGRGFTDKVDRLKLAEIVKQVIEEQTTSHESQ
Assay: Inhibition of p38-regulated/activated kinase (PRAK)

Q: Which IC50 does the source give for `CC(=O)c1c(C)c2cnc(Nc3ccc(N4CCNCC4)cc3)nc2n(C2CCCC2)c1=O` here?
A: > 10 µM
